RORa activator – RORA (human) activation | AID 560 | P35398 | actives 1.5% (n = 65,000) | CHO-K1 Gal4-RORA LBD luciferase reporter, luminescence; percent increase over mock-subtracted basal signal | activation, % at 10 µM;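 active means activation above the mean of all tested compounds plus 3 SD, cut at about 49% in these data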;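 further: 0% = DMSO-treated RORA cells and 100% = added signal equal to DMSO minus mock-transfected cells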
M1 ag – activates the M1 muscarinic receptor; actives 3% (n = 64,000); CHO-M1 cells, Fluo-4 calcium fluorescence, agonist mode; hits give high values; B-score at 10 µM;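 active means fluorescence rise, raw or as B-score row- and column-corrected plate score, outside the 99.7% band of its plate's samples, either direction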
M1 antag – blocks the rat M1 muscarinic receptor response to acetylcholine; P08482; CHO-M1 cells, Fluo-4 calcium, ACh EC80 antagonist mode; hits give low values; B-score at 10 µM; actives 3.4% (n = 64,000); AID 628;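 active means calcium fluorescence response, raw or row-and-column corrected B-score, differing from the plate sample mean either way at a set confidence level, mostly lower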
Target sequence (P08482 whole entry, looked up): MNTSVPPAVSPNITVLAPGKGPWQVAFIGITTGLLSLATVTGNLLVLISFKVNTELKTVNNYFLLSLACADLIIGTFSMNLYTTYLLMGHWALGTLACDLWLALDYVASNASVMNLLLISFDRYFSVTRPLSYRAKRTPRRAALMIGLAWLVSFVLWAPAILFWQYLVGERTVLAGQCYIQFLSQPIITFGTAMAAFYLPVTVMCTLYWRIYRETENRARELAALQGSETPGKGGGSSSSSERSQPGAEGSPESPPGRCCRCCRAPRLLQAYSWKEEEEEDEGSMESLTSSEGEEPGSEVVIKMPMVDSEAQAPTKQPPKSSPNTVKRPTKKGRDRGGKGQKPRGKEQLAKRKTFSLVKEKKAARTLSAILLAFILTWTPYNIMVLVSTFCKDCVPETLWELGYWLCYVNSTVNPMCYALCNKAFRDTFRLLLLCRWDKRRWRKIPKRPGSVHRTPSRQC
MT1-MMP txn act – activates MT1-MMP transcription. HT1080 MT1-MMP promoter luciferase reporter, luminescence, overnight; hits give high values. activation factor at 10 µM. actives 0.16% (n = 86,000). AID 750;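 active means activation factor of at least 2 for MT1-MMP transcription at 10 µM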
SF1 activator – activates the human nuclear receptor SF-1 | activation, % at 10 µM | Q13285 | actives 1.9% (n = 65,000) | CHO-K1 Gal4-SF-1 LBD luciferase reporter; % increase over DMSO SF-1-specific signal;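 active means activation above the mean activation of all tested compounds plus 3 SD, cut at about 50% in these data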
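Test system: transient Gal4-SF-1 LBD reporter, CHO-K1; Amount: 4,000 CHO-K1 cells per well; Doses: 10 µM only; Timing: compound exposure 20 h at 37 °C; Signal: luciferase light emission; Read-out basis: percent activation relative to DMSO median and mock-transfected background; Control set: DMSO negative control and −SF1 background wells; Replicates: one test per compound.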
M1 antag conf – M1 muscarinic receptor (rat) antagonism, confirmed; shares compounds with M1 antag; CHO-M1 cells, Fluo-4 calcium, ACh EC80 antagonism; hits give low values; calcium response (max-min fluorescence) at 10 µM; actives 43% (n = 1,700); AID 677;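 active means calcium response below the same-plate mean of wells given acetylcholine alone at its 80%-effect dose, minus 3 SD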;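 further: raw fluorescence intensity difference in arbitrary instrument units and not normalized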
mGluR4 antag – acts on human mGluR4 in M1 antagonist selectivity test | shares compounds with M1 antag | CHO-mGluR4 calcium flux, Fluo-4 fluorescence, glutamate EC80; hits give low values | fluorescence response (max-min) at 10 µM | actives 0.9% (n = 1,700) | AID 678;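 active means fluorescence response below the plate's average for near-maximal glutamate wells, less 3 SD of those wells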;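 further: raw unnormalized fluorescence span taken in the window right after glutamate addition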
* = called active by the depositor; nt = not tested or not shown. Sampled rows, rich in hits. Any-hit rate of the full collection: about 6.3%.

SMILES	RORa activator	M1 ag	M1 antag	MT1-MMP txn act	SF1 activator	M1 antag conf	mGluR4 antag
Cn1c(SCC(=O)NCc2ccccc2)nnc1C1CC1	4.5	-0.135	0.219	1.1	2.6	nt	nt
CCN1C(=O)C(O)(C2COC(C)(C)CC2=O)c2cc(Br)ccc21 (configuration not stated)	11.4	0.305	-0.694	1	14.5	nt	nt
CC(C)(C)NC(=O)CSc1nccn1Cc1ccccc1	4.4	0.0888	-1.2	1	-10.4	nt	nt
C=CCn1c(SCc2ccc(C#N)cc2)nnc1-c1ccc(C)cc1	nt	nt	nt	1.2	nt	nt	nt
c1ccc(-n2nnnc2SCc2cccc3nsnc23)cc1	-13.3	0.569	0.843	1.1	17.8	nt	nt
O=C(O)C1CCC(CNCc2cccnc2)CC1 (configuration not stated)	3.8	0.536	-1.42	1	3.8	nt	nt
Cc1onc(-c2ccccc2Cl)c1C(=O)Nc1nnc(C(C)C)s1	19.8	-0.16	-2.19*	1.3	8.9	377*	190
CCN(CC)Cc1cc2ccccc2c2c1COC2	1.3	-0.162	-2.32*	1.1	20.9	473*	207
COc1ccc(C(=O)CSc2nnc(Cn3cnc4ccccc43)o2)cc1	-14.4	2.04	-2.19*	1	-33.4	532*	253
Cc1cc(C(=O)CSc2nnc(NCc3ccccc3)s2)c(C)n1C	6.1	-0.381	-3.54*	1.2	23.2	488	249
COc1ccc(C(CNC(=O)c2ccc(S(=O)(=O)N3CCOCC3)cc2)N2CCCCC2)cc1 (configuration not stated)	-10.5	-0.688	-3.24*	1.3	14.6	576	186
CC1(C(=O)NCc2cccnc2)CCC(=O)N1Cc1cccs1 (configuration not stated)	6.9	1.73	0.93	1.1	1.6	nt	nt
O=C(NC1CCN(Cc2ccccc2)CC1)C1CCN(c2nnc(-n3cccc3)s2)CC1	3.1	-0.655	-1.35*	1	-3.3	278*	241
Cc1ccc(C)c(NC(=O)c2nnn(Cc3ccccc3)c2N)c1	-6.0	0.665	-0.176	1	18.9	nt	nt
O=C(O)c1cccc(NC(=O)C2CCCO2)c1 (configuration not stated)	nt	nt	nt	1.2	nt	nt	nt
CC1(C)Cc2c(sc3nc(-c4ccccc4)n(N)c(=O)c23)CO1	nt	nt	nt	1.2	nt	nt	nt
COC(=O)c1ccccc1NC(=O)c1cc(-c2cccs2)on1	1.9	-1.3	-2.59*	1.2	-7.2	653	198
Cc1ccccc1S(=O)(=O)Cc1ccc(C(=O)N2CC(C)CC(C)C2)o1 (configuration not stated)	22.2	-0.89	0.00806	1.2	3.5	nt	nt
O=C(COc1c(F)c(F)cc(F)c1F)NC(=O)NC1CCCC1	21.5	0.0393	-12.2*	1.1	8.4	223*	233
CCOC(=O)N1CCN(C(=O)c2ccc3c(=O)n4c(nc3c2)CCCCC4)CC1	19.5	-0.0877	-5.29*	1	24.2	300*	215
O=C(CCCc1ccccc1)Nc1cccnc1	nt	nt	nt	1.7	nt	nt	nt
COC(=O)c1ccc(CSc2ccc3nnc(-c4cccc(F)c4)n3n2)o1	8.4	-0.257	-9.18*	1.1	-11.5	216*	205
CC1CCN(S(=O)(=O)c2ccc(S(=O)(=O)NCC3COCCO3)cc2)CC1 (configuration not stated)	-12.9	-0.466	-0.377	1.1	-12.4	nt	nt
COc1ccc(Cl)cc1Nc1nc(N2CCCC2)nc(N2CCCC2)n1	-32.1	0.0774	-0.0234	1.1	-33.4	nt	nt
O=S(=O)(NC1CCCC1)c1ccc(S(=O)(=O)N2CCN(c3ccccc3)CC2)cc1	nt	nt	nt	1.3	nt	nt	nt
SMILES	RORa activator	M1 ag	M1 antag	MT1-MMP txn act	SF1 activator	M1 antag conf	mGluR4 antag
COC(=O)c1cc(Br)ccc1-c1ccc(/C=N/n2nnnc2N)o1	-17.7	1.85	-5.02*	1	-16.2	450	206
O=S(=O)(/N=S1/CC=CCN1S(=O)(=O)c1ccccc1)c1ccccc1 (configuration not stated)	-8.1	-1.37	-2.06*	1.1	-17.4	666	243
Cn1c(SCC(=O)Nc2nccs2)nnc1-c1ccncc1	-3.0	-0.6	-6.07*	1.1	4.7	662	155
O=C(NCCCN1CCN(Cc2ccccc2)CC1)C1CCN(c2nnc(-n3cccc3)s2)CC1	0.9	0.0496	-6.89*	1.3	4.0	419*	181
Cc1cc(N2C(=O)CCC2=O)ccc1NC(=O)c1cccs1	nt	nt	nt	1.2	nt	nt	nt
O=C(NCc1ccccc1)c1ccc(COCC(F)(F)F)o1	-13.7	-1.09	0.702	1	1.9	nt	nt
Cc1nc2sc3c(c2c2nnc(SCC(=O)NCc4ccco4)n12)CCCC3	-10.2	-1.04	-2.74*	1.2	4.1	618	215
C/C(=N\n1nnnc1Nc1ccccc1)c1ccc(N)cc1	29.7	0.167	0.275	1.4	-1.5	nt	nt
CCn1nc(C)c(NS(=O)(=O)c2ccccc2)c1C	nt	nt	nt	1.2	nt	nt	nt
O=C1CC(N2CCC(c3nc4ccccc4s3)CC2)C(=O)N1 (configuration not stated)	-4.2	0.0484	-1.71*	1.2	2.9	664	183
CC(C)CNC(=O)c1cc2nc(C3CC3)cc(C(F)(F)F)n2n1	nt	nt	nt	1.3	nt	nt	nt
CCOC(=O)N1CCN(C(=O)c2ccc3c(=O)n(CCOC)c(=O)[nH]c3c2)CC1	-12.6	0.269	-2.06*	1.1	8.8	482	207
O=C(NCCN1CCCCCC1)c1ccc(CS(=O)(=O)c2ccc(Br)cc2)o1	3.2	-1.19	-3.03*	nt	9.5	470*	240
O=C(CN(CC1CCCO1)C(=O)CNS(=O)(=O)c1ccc(Cl)cc1)NCCc1ccccc1 (configuration not stated)	nt	nt	nt	1.2	nt	nt	nt
c1ccc(CNCc2ccc3c(c2)OCO3)nc1	nt	nt	nt	1.1	nt	nt	nt
Cc1ccc(S(=O)(=O)N2CN(Cc3ccco3)c3nc4ccccc4nc32)cc1	nt	nt	nt	1.1	nt	nt	nt
CC(=O)c1cc(C)ccc1OC(=O)c1cccc2nc(C)oc12	13.2	-0.309	-4.23*	0.9	8.8	666	250
CC(C)(C)C(=O)OCC1OC(n2cnc(C(N)=O)n2)C(O)C1O (configuration not stated)	-18.7	-0.637	-11*	1.1	-8.3	578	202
Clc1ccc2c(N3CCCC3)ccnc2c1	-13.7	-0.116	-3.02*	1	16.2	555	253

Compound activity from PubChem BioAssay.
